In ChEMBL document CHEMBL1800056, “Discovery of 2-(6-{[(6-fluoroquinolin-2-yl)methyl]amino}bicyclo[3.1.0]hex-3-yl)-N-hydroxypyrimidine-5-carboxamide (CHR-3996), a class I selective orally active histone deacetylase inhibitor” (J Med Chem, 2010):
Calls of active or inactive are those of the source. The rule behind the calls is not given here.

How the values were obtained:
Histone deacetylase = test: Inhibition of HDAC in human HeLa cells nuclear extract using fluor de Lys as substrate preincubated for 5 mins by fluorometric analysis; type: cell-based
HCT-116 [1] = test: Antiproliferative activity against human HCT116 cells after 72 hrs by WST-1 assay; type: functional; conditions: Homo sapiens, HCT-116, 72 h
How it was run: (§1)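 Cells seeded at (1-5) × 10³/well in serum-containing medium for 24 h at 37 °C, 5% CO₂. Inhibitor added at 0.6-10000 nM for 72 h, with WST-1 pulse over the final 4 h. Formazan read at 450 nm (reference 650 nm). Expressed as % inhibition of vehicle response; GI50 is the concentration inhibiting 50% of vehicle response; n = 6 replicates.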

[2] = Ratio of GI50 for human HCT116 cells to IC50 for HDAC in human HeLa cell nuclear extracts
How it was run: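 Cell/enzyme ratio = HCT116 GI50 divided by HDAC IC50. Enzyme: HeLa nuclear extract (10 μg protein), 5 min preincubation, then Fluor de Lys substrate 62.5 μM, 15 min at room temperature. Stopped with developer containing trichostatin A; fluorescence ex 355/em 455 nm; eight concentrations in duplicate. Cells: HCT116, 72 h exposure (0.6-10000 nM), WST-1 read at 450 nm, n = 6.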

[3] = AUC (0 to t) in plasma of CD1 mouse at 3 mg/kg, po; type: ADME, organism-based; set-up: dose 3 mg/kg, route oral
How it was run: (§2)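 Oral cassette PK in CD1 mice: four compounds per cassette, each at 3 mg/kg po. AUC0-t (ng h/mL) measured in plasma and spleen; spleen/plasma AUC ratio reported.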

[4] = AUC (0 to t) in spleen of CD1 mouse at 3 mg/kg, po; type: ADME, organism-based; set-up: dose 3 mg/kg, route oral; how it was run: as §2
[5] = Clearance in mouse liver microsomes assessed as compound remaining after 30 mins; type: ADME, Microsome; conditions: read-out: Activity
Cytochrome P450 2C19 [6] = molecular target: T1, Cytochrome P450 2C19 (Homo sapiens, UniProt P33261); test: Inhibition of CYP2C19; type: ADME
T1 sequence (P33261 whole entry): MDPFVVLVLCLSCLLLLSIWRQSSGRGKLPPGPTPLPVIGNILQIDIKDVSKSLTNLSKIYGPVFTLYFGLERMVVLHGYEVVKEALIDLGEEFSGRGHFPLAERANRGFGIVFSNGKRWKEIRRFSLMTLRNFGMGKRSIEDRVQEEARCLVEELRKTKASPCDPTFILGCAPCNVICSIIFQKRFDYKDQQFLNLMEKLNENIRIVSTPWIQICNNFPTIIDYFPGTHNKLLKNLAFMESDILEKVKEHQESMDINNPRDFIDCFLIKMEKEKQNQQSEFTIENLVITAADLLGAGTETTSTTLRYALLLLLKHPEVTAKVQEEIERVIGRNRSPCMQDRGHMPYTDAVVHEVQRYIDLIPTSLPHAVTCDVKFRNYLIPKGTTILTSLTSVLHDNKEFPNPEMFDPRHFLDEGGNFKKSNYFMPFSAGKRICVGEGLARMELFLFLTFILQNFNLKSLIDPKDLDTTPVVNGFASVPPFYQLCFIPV

Cytochrome P450 2D6 [7] = molecular target: T2, Cytochrome P450 2D6 (Homo sapiens, UniProt P10635); test: Inhibition of CYP2D6; type: ADME
T2 sequence (P10635 whole entry): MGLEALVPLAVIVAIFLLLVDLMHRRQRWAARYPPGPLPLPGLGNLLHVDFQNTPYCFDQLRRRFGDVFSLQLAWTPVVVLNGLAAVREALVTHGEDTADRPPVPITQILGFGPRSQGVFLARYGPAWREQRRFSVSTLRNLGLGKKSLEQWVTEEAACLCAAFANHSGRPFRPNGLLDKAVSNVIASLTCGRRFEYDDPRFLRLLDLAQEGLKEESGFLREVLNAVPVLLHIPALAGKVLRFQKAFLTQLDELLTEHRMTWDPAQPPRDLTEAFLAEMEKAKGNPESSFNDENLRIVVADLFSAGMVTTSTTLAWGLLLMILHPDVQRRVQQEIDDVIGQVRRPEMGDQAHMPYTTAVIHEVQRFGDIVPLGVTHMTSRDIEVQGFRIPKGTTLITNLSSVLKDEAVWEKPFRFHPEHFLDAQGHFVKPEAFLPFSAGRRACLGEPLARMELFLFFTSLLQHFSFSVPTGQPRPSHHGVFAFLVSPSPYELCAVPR

Cytochrome P450 3A4 [8] = molecular target: T3, Cytochrome P450 3A4 (Homo sapiens, UniProt P08684); test: Inhibition of CYP3A4; type: ADME
T3 sequence (P08684 whole entry): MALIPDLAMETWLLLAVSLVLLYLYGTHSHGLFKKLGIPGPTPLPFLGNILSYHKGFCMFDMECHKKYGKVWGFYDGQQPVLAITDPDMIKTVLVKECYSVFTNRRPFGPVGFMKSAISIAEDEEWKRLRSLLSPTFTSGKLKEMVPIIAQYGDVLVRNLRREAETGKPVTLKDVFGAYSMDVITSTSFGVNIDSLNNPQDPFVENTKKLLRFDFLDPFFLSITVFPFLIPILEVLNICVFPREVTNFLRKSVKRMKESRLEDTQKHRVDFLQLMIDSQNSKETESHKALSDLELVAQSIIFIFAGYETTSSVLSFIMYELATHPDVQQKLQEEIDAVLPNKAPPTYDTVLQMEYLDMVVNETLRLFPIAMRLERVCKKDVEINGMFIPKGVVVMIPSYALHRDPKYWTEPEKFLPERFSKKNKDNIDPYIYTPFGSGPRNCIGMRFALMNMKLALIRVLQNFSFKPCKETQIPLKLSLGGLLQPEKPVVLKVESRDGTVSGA

Cytochrome P450 2C19 [9] = molecular target: T1, Cytochrome P450 2C19; test: Inhibition of CYP 2C19 at < 10 uM; type: ADME
Cytochrome P450 2D6 [10] = molecular target: T2, Cytochrome P450 2D6; test: Inhibition of CYP2D6 at < 10 uM; type: ADME
Cytochrome P450 3A4 [11] = molecular target: T3, Cytochrome P450 3A4; test: Inhibition of CYP3A4 at < 10 uM; type: ADME
[12] = AUC (0 to t) in dog at 1 mg/kg, iv; type: ADME, organism-based, Canis lupus familiaris; set-up: dose 1 mg/kg, route intravenous; conditions: plasma
How it was run: (§3)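 Dog single dose: iv 1 mg/kg in 5% DMSO-HPβC (11.25% w/v); po 10 mg/kg in 5% DMSO-saline. AUC0-t in ng h/mL, clearance in (mL/min)/kg, t1/2 in h, F in %.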

[13] = Clearance in dog at 1 mg/kg, iv; type: ADME, organism-based, Canis lupus familiaris; set-up: dose 1 mg/kg, route intravenous; conditions: in vivo; how it was run: as §3
[14] = AUC (0 to t) in dog at 10 mg/kg, po; type: ADME, organism-based, Canis lupus familiaris; set-up: dose 10 mg/kg, route oral; conditions: plasma; how it was run: as §3
[15] = Oral bioavailability in dog at 10 mg/kg; type: ADME, organism-based, Canis lupus familiaris; conditions: in vivo; how it was run: as §3
Histone deacetylase 1 = Histone deacetylase 1 (Homo sapiens, UniProt Q13547); test: Inhibition of human recombinant HDAC1 using fluor de Lys as substrate by fluorometric analysis
Chain of Histone deacetylase 1 (Q13547 whole entry): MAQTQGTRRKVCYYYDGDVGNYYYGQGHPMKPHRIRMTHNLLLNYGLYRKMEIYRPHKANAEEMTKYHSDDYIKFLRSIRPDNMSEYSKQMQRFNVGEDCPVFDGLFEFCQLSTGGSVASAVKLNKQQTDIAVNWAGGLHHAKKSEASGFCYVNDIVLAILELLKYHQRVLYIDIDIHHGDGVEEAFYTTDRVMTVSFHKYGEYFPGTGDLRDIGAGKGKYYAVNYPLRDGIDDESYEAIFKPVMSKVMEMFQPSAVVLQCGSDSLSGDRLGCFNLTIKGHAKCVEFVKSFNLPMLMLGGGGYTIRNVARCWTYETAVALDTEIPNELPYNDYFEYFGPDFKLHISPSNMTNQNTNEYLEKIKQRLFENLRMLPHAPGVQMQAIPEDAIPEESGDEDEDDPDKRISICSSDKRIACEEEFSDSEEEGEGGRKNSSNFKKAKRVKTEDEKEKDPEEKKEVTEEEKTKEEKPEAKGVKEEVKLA

Histone deacetylase 2 = Histone deacetylase 2 (Homo sapiens, UniProt Q92769); test: Inhibition of human recombinant HDAC2 using fluor de Lys as substrate by fluorometric analysis
Chain of Histone deacetylase 2 (Q92769 whole entry): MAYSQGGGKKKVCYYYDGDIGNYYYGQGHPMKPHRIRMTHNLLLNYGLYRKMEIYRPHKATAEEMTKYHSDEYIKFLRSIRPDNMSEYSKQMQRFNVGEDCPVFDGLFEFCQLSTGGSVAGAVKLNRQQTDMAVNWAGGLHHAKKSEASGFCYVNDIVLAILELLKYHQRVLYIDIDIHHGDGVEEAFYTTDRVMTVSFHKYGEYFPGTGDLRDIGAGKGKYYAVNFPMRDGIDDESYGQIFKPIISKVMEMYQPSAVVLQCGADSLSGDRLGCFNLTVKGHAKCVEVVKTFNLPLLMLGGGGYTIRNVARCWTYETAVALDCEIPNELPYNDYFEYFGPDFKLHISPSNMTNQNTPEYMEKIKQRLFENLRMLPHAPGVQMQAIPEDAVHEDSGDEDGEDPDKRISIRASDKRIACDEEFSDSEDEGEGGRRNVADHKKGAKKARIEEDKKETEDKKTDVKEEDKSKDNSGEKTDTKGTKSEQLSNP

Histone deacetylase 5 = Histone deacetylase 5 (Homo sapiens, UniProt Q9UQL6); test: Inhibition of human recombinant HDAC5 using fluor de Lys as substrate by fluorometric analysis
Chain of Histone deacetylase 5 (Q9UQL6 whole entry): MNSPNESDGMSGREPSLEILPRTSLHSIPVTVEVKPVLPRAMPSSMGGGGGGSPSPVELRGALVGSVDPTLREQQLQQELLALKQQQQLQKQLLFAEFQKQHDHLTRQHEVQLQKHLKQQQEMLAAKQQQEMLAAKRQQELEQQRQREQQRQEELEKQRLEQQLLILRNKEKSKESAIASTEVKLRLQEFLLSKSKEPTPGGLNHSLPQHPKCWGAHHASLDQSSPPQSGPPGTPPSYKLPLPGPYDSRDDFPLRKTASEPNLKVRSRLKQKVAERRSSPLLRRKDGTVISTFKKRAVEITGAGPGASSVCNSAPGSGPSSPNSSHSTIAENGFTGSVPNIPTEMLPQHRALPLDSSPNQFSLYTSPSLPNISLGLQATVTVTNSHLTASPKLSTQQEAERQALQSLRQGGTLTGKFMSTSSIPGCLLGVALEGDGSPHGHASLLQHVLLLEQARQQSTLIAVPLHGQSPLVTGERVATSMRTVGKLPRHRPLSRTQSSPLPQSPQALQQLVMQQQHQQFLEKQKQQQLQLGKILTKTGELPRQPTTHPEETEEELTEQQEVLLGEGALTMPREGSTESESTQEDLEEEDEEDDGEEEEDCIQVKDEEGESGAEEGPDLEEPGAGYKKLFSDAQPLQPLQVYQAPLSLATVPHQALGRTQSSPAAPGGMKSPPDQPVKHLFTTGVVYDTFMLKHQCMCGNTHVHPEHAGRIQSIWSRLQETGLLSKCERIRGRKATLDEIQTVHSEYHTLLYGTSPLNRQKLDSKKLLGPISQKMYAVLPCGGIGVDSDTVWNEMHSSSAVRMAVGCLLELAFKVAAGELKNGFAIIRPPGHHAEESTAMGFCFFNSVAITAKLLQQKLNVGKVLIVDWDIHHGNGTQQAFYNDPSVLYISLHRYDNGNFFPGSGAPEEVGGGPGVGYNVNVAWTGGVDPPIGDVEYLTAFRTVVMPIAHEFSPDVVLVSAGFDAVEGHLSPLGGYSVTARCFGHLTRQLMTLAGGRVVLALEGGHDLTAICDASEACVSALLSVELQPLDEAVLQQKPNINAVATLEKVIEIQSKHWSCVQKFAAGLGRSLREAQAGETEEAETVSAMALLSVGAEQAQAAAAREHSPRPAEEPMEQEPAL

[16] = molecular target: Protein deacetylase HDAC6 (Homo sapiens, UniProt Q9UBN7); test: Inhibition of human recombinant HDAC6 using fluor de Lys as substrate by fluorometric analysis
Chain of Protein deacetylase HDAC6 (Q9UBN7 whole entry): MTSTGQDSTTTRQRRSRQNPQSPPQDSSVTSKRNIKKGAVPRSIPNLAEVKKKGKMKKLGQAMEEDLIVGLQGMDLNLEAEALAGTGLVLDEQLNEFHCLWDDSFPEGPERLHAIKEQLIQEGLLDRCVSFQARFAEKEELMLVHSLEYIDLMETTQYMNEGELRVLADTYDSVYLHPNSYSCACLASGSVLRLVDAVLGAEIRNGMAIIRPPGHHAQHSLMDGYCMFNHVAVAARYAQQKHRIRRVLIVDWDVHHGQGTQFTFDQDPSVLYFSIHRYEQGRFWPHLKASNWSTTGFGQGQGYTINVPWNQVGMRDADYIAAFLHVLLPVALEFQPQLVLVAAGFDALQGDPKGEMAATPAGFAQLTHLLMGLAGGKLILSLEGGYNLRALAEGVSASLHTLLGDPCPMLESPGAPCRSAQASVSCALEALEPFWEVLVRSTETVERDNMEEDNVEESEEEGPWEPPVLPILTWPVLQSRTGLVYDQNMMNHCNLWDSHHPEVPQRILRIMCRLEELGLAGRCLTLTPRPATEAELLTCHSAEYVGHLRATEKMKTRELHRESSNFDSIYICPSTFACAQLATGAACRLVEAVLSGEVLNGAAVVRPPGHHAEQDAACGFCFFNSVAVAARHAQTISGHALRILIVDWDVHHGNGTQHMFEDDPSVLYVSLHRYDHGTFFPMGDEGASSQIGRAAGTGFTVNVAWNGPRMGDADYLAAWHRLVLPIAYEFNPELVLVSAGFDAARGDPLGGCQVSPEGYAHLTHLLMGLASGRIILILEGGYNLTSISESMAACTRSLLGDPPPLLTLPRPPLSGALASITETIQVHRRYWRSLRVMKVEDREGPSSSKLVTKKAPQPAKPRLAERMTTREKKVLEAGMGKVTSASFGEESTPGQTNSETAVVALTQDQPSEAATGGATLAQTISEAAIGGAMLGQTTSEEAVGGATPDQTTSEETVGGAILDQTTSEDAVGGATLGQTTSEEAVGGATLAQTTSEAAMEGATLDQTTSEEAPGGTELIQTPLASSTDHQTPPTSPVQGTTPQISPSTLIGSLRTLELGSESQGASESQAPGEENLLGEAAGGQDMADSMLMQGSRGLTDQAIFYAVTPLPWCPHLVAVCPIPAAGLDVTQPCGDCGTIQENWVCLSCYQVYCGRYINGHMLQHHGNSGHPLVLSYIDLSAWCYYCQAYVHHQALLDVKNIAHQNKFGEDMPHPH

HCT-116 [17] = test: Induction of apoptosis in human HCT116 cells assessed as PARP cleavage after 30 hrs by Western blot analysis; type: functional, cell-based
How it was run: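 HCT116 cells seeded at 2 × 10⁴ cells/mL and treated 24 h later for 30 h. RIPA lysates run at 10 μg/lane on 4-12% gels. Blotted with antibodies to PARP and cleaved PARP (1:1000); GAPDH as loading control; ECL detection.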

LoVo = test: Antiproliferative activity against human LoVo cells after 72 hrs by WST-1 assay; type: functional; conditions: Homo sapiens, LoVo, 72 h; how it was run: as §1
A2780 = test: Antiproliferative activity against human A2780 cells after 72 hrs by WST-1 assay; type: functional; conditions: Homo sapiens, A2780, 72 h; how it was run: as §1
DU-145 = test: Antiproliferative activity against human DU145 cells after 72 hrs by WST-1 assay; type: functional; conditions: DU-145, 72 h
How it was run: (§4)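 Cells seeded at (1-5) × 10³/well in serum-containing medium for 24 h at 37 °C, 5% CO₂. Inhibitor added at 0.6-10000 nM for 72 h, with WST-1 pulse over the final 4 h. Formazan read at 450 nm (reference 650 nm).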

HepG2 = test: Antiproliferative activity against human HepG2 cells after 72 hrs by WST-1 assay; type: functional; conditions: Homo sapiens, HepG2, 72 h; how it was run: as §1
MG-63 = test: Antiproliferative activity against human MG63 cells after 72 hrs by WST-1 assay; type: functional; conditions: Homo sapiens, MG-63, 72 h; how it was run: as §1
MIA PaCa-2 = test: Antiproliferative activity against human MIAPaCa2 cells after 72 hrs by WST-1 assay; type: functional; conditions: Homo sapiens, MIA PaCa-2, 72 h; how it was run: as §1
A549 = test: Antiproliferative activity against human A549 cells after 72 hrs by WST-1 assay; type: functional; conditions: Homo sapiens, A549, 72 h; how it was run: as §1
COR-L23 [18] = test: Antiproliferative activity against human COR-L23 cells after 72 hrs by WST-1 assay; type: functional; conditions: Homo sapiens, COR-L23, 72 h; how it was run: as §1
COR-L23 [19] = test: Antiproliferative activity against doxorubicin-resistant human COR-L23 cells after 72 hrs by WST-1 assay; type: functional; conditions: Homo sapiens, COR-L23, 72 h; how it was run: as §1
MOLT-4 = test: Antiproliferative activity against human MOLT4 cells after 72 hrs by WST-1 assay; type: functional; conditions: Homo sapiens, MOLT-4, 72 h; how it was run: as §1
HuT78 = test: Antiproliferative activity against human HUT78 cells after 72 hrs by WST-1 assay; type: functional; conditions: HuT78, 72 h; how it was run: as §4
HCT-116 [20] = test: Cell cycle arrest in human HCT116 cells assessed as accumulation at sub-G1 phase at 300 nM after 15 hrs by propidium iodide staining based flow cytometric analysis; type: functional
HCT-116 [21] = test: Cell cycle arrest in human HCT116 cells assessed as accumulation at G1 phase at 300 nM after 15 hrs by propidium iodide staining based flow cytometric analysis; type: functional
HCT-116 [22] = test: Cell cycle arrest in human HCT116 cells assessed as accumulation at S phase at 300 nM after 15 hrs by propidium iodide staining based flow cytometric analysis; type: functional
HCT-116 [23] = test: Cell cycle arrest in human HCT116 cells assessed as accumulation at G2/M phase at 300 nM after 15 hrs by propidium iodide staining based flow cytometric analysis; type: functional
Spleen = test: Ratio of AUC (0 to t) in spleen to plasma of CD1 mouse at 3 mg/kg, po; conditions: in vivo

Structure (SMILES)	IC50 (Histone deacetylase) [nM]	GI50 (HCT-116 [1]) [nM]	Ratio [2]	AUC(0-t) [3] [ng·h/mL]	AUC(0-t) [4] [ng·h/mL]	remaining at 0.5 h [5] [%]	IC50 (Cytochrome P450 2C19 [6]) [nM]	IC50 (Cytochrome P450 2D6 [7]) [nM]	IC50 (Cytochrome P450 3A4 [8]) [nM]	inhibition (INH) (Cytochrome P450 2C19 [9])	inhibition (INH) (Cytochrome P450 2D6 [10])	inhibition (INH) (Cytochrome P450 3A4 [11])	AUC(0-t) [12] [ng·h/mL]	clearance [13] [mL/min/kg]	AUC(0-t) [14] [ng·h/mL]	bioavailability [15] [%]	IC50 (Histone deacetylase 1) [nM]	IC50 (Histone deacetylase 2) [nM]	IC50 (Histone deacetylase 5) [nM]	IC50 [16] [nM]	further results
O=C(NO)c1cnc(N2C[C@@H]3[C@H](C2)[C@H]3NCc2ccc3cc(F)ccc3n2)nc1 [NANATINOSTAT]	8	72	9	93	775	31	> 50000	> 50000	10000	Not Active	Not Active	Not Active	241	70	950	40	3	4	200	2100	Ki (Histone deacetylase): 4.8 nM; Activity (HCT-116 [17]): Active; GI50 (LoVo): 140 nM; GI50 (A2780): 210 nM; GI50 (DU-145): 48 nM; GI50 (HepG2): 230 nM; GI50 (MG-63): 750 nM; GI50 (MIA PaCa-2): 280 nM; GI50 (A549): 250 nM; GI50 (COR-L23 [18]): 105 nM; GI50 (COR-L23 [19]): 560 nM; GI50 (MOLT-4): 31 nM; GI50 (HuT78): 31 nM; Activity (HCT-116 [20]): 21%; Activity (HCT-116 [21]): 21%; Activity (HCT-116 [22]): 10%; Activity (HCT-116 [23]): 48%; Ratio (Spleen): 8.3
O=C(NO)c1cnc(N2C[C@@H]3[C@H](C2)[C@H]3NCc2ccc(Cl)cc2)nc1	13	210	16	58	436	43	50000	10000	> 50000	Not Active	Not Active	Not Active	265	63	1480	56	6	14	500	3300	Activity (HCT-116 [17]): Active; GI50 (LoVo): 310 nM; GI50 (A2780): 410 nM; GI50 (DU-145): 92 nM; GI50 (HepG2): 470 nM; GI50 (MG-63): 1600 nM; GI50 (MIA PaCa-2): 620 nM; GI50 (A549): 500 nM; GI50 (COR-L23 [18]): 210 nM; GI50 (COR-L23 [19]): 1100 nM; GI50 (MOLT-4): 71 nM; GI50 (HuT78): 60 nM; Activity (HCT-116 [20]): 23%; Activity (HCT-116 [21]): 33%; Activity (HCT-116 [22]): 11%; Activity (HCT-116 [23]): 33%; Ratio (Spleen): 7.5
